Measured values reported in BindingDB's records for doi:10.1021/jm980722p (Merck Research Laboratories, 1999).

Molecular target: Integrin alpha-IIb/beta-3 (Homo sapiens, UniProt P08514+P05106)
Experiment: The compound was tested in vitro for the inhibition of aggregation of human gel-filtered platelets(GFP)
Method in brief: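 Human gel-filtered platelets at 2 × 10⁸/mL were mixed with 0.1 mg/mL human fibrinogen, 1 mM CaCl₂ and the test compound, then challenged with ADP. Aggregation was read by light transmittance at 37 °C against control samples.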

Sequence of Integrin alpha-IIb/beta-3 (P05106 27-788 limits assumed): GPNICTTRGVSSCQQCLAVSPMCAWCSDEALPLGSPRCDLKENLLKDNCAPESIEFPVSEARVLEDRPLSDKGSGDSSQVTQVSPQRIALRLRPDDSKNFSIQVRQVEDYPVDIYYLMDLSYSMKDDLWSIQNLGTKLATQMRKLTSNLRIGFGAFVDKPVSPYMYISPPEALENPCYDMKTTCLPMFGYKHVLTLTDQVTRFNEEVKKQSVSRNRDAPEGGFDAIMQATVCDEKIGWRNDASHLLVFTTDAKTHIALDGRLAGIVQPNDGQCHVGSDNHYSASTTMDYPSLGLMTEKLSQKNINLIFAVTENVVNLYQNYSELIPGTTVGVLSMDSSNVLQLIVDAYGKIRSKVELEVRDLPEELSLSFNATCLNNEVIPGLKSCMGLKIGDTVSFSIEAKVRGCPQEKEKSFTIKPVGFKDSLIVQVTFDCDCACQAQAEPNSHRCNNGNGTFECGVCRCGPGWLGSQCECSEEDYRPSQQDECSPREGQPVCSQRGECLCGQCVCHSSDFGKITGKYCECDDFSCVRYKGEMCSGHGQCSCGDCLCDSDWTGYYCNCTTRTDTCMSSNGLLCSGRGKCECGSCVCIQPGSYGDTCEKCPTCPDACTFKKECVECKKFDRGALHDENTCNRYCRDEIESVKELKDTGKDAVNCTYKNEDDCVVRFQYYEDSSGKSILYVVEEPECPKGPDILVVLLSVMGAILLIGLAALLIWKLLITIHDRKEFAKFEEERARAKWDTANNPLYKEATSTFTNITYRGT
Sequence of Integrin alpha-IIb/beta-3 (P08514 32-887 limits assumed): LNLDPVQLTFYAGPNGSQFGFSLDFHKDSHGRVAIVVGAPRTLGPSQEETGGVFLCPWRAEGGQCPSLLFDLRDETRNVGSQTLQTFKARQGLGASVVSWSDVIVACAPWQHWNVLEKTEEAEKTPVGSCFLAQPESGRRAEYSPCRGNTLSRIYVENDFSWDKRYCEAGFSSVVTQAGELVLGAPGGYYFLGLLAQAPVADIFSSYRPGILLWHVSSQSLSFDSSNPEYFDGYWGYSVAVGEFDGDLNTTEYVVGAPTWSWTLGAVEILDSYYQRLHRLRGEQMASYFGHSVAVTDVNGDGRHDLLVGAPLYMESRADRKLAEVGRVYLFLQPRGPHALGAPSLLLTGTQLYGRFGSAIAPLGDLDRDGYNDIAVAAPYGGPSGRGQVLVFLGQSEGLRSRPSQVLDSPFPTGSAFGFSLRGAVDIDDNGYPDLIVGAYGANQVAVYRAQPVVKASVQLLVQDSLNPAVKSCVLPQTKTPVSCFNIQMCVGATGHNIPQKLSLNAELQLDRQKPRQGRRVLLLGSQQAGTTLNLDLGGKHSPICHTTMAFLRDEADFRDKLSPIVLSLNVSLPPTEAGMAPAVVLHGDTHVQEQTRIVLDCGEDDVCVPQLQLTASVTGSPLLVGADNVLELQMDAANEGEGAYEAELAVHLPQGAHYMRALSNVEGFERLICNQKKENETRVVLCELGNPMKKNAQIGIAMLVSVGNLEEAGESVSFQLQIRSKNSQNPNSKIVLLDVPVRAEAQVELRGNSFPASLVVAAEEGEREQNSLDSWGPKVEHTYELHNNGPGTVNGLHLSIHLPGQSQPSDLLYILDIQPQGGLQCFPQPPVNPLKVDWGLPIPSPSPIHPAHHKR
Sequence of Integrin alpha-IIb/beta-3 (P08514 891-1039 limits assumed): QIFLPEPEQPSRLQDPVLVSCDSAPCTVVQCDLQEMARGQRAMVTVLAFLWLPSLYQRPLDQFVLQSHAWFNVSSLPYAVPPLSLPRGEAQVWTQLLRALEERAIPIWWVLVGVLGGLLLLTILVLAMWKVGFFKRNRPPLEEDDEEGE

| Compound | IC50 [nM] |
| --- | --- |
| O=C(NC[C@@H](NS(=O)(=O)c1ccccc1)C(=O)O)c1cc2cc(CCC3CCNCC3)sc2s1 | 36 |
| O=C(NC[C@@H](NS(=O)(=O)c1cccnc1)C(=O)O)c1cc2cc(CCC3CCNCC3)sc2s1 | 19 |
| O=C(O)CCNC(=O)c1cc2cc(CCC3CCNCC3)sc2s1 [3-{[5-(2-Piperidin-4-yl-ethyl)-thieno[2,3-b]thiophene-2-carbonyl]-amino}-propionic acid] | 410 |
| O=C(O)CCNC(=O)c1cc2sc(CCC3CCNCC3)cc2s1 [3-{[5-(2-Piperidin-4-yl-ethyl)-thieno[3,2-b]thiophene-2-carbonyl]-amino}-propionic acid] | 500 |
| CCOCCS(=O)(=O)N[C@@H](CNC(=O)c1cc2cc(CCC3CCNCC3)sc2s1)C(=O)O [(S)-2-(2-Ethoxy-ethanesulfonylamino)-3-{[5-(2-piperidin-4-yl-ethyl)-thieno[2,3-b]thiophene-2-carbonyl]-amino}-propionic acid] | 7 |
| CCOCCS(=O)(=O)N[C@@H](CNC(=O)c1cc2sc(CCC3CCNCC3)cc2s1)C(=O)O [(S)-2-(2-Ethoxy-ethanesulfonylamino)-3-{[5-(2-piperidin-4-yl-ethyl)-thieno[3,2-b]thiophene-2-carbonyl]-amino}-propionic acid] | 10 |
| O=C(NC[C@H](NS(=O)(=O)c1ccc(Cl)cc1)C(=O)O)c1cc2cc(CCC3CCNCC3)sc2s1 [(S)-2-(4-Chloro-benzenesulfonylamino)-3-{[5-(2-piperidin-4-yl-ethyl)-thieno[2,3-b]thiophene-2-carbonyl]-amino}-propionic acid] | 11 |
| CCCCS(=O)(=O)N[C@@H](CNC(=O)c1cc2cc(CCC3CCNCC3)sc2s1)C(=O)O [(S)-2-(Butane-1-sulfonylamino)-3-{[5-(2-piperidin-4-yl-ethyl)-thieno[2,3-b]thiophene-2-carbonyl]-amino}-propionic acid] | 32 |
| CCCCS(=O)(=O)N[C@@H](CNC(=O)c1cc2sc(CCC3CCNCC3)cc2s1)C(=O)O [(S)-2-(Butane-1-sulfonylamino)-3-{[5-(2-piperidin-4-yl-ethyl)-thieno[3,2-b]thiophene-2-carbonyl]-amino}-propionic acid] | 10 |
| CS(=O)(=O)N[C@@H](CNC(=O)c1cc2cc(CCC3CCNCC3)sc2s1)C(=O)O [(S)-2-Methanesulfonylamino-3-{[5-(2-piperidin-4-yl-ethyl)-thieno[2,3-b]thiophene-2-carbonyl]-amino}-propionic acid] | 15 |
| CS(=O)(=O)N[C@@H](CNC(=O)c1cc2sc(CCC3CCNCC3)cc2s1)C(=O)O [(S)-2-Methanesulfonylamino-3-{[5-(2-piperidin-4-yl-ethyl)-thieno[3,2-b]thiophene-2-carbonyl]-amino}-propionic acid] | 14 |
| O=C(NC[C@H](NS(=O)(=O)c1cccnc1)C(=O)O)c1cc2cc(C3CCNCC3)sc2s1 [(S)-3-[(5-Piperidin-4-yl-thieno[2,3-b]thiophene-2-carbonyl)-amino]-2-(pyridine-3-sulfonylamino)-propionic acid] | 21 |
| O=C(NC[C@H](NS(=O)(=O)c1cccs1)C(=O)O)c1cc2cc(CCC3CCNCC3)sc2s1 [(S)-3-{[5-(2-Piperidin-4-yl-ethyl)-thieno[2,3-b]thiophene-2-carbonyl]-amino}-2-(thiophene-2-sulfonylamino)-propionic acid] | 9 |
| O=C(NC[C@H](NS(=O)(=O)c1cccnc1)C(=O)O)c1cc2sc(CCC3CCNCC3)cc2s1 [(S)-3-{[5-(2-Piperidin-4-yl-ethyl)-thieno[3,2-b]thiophene-2-carbonyl]-amino}-2-(pyridine-3-sulfonylamino)-propionic acid] | 15 |
| O=C(NC[C@H](NS(=O)(=O)c1cccs1)C(=O)O)c1cc2sc(CCC3CCNCC3)cc2s1 [(S)-3-{[5-(2-Piperidin-4-yl-ethyl)-thieno[3,2-b]thiophene-2-carbonyl]-amino}-2-(thiophene-2-sulfonylamino)-propionic acid] | 13 |
| O=C(NC[C@H](NS(=O)(=O)c1cccnc1)C(=O)O)c1cc2cc(CCCC3CCNCC3)sc2s1 [(S)-3-{[5-(3-Piperidin-4-yl-propyl)-thieno[2,3-b]thiophene-2-carbonyl]-amino}-2-(pyridine-3-sulfonylamino)-propionic acid] | 23 |
